A short description of test [1]: Displacement of [125I]IMPY from amyloid beta (1 to 42) aggregate after 2 hrs by gamma counting. An outline of the steps: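 Competition binding in 1 mL PBS (0.2 M, pH 7.4). Aggregated Aβ1-42 fibrils (60 nM final) with [125I]IMPY and inhibitor at 10^-5 to 10^-10 M, added in ethanol. Nonspecific binding was defined with 1 μM IMPY. Incubated 2 h at 37 °C with shaking, then vacuum-filtered through glass fibre filters and the bound fraction gamma-counted. IC50 was converted to Ki by Cheng-Prusoff; triplicate, mean ± SD.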

For test [2], the species on record is Mus musculus. Briefly: Binding affinity to amyloid beta (1 to 42) aggregate in APP/PS1 transgenic C57BL/6 mouse brain after 1 hr by autoradiography. Type of test: tissue-based. The note with it: C57BL6, tested as the 18F-labelled form. An outline of the steps: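 Paraffin brain sections from 12-month-old male C57BL6-APP/PS1 mice, with wild-type male C57BL6 controls, were deparaffinized through xylene and graded ethanol, then held 30 min in PBS (0.2 M, pH 7.4). Sections were incubated 1 h at room temperature with radiotracer (5 μCi/100 μL), washed 3 min in 40% ethanol, rinsed in water, dried and exposed to an imaging plate overnight.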

For test [3], the species on record is Mus musculus. Nature of the test: Binding affinity to amyloid beta (1 to 42) aggregate in APP/PS1 transgenic C57BL/6 mouse brain by Thioflavin S fluorescent staining assay. Type of test: tissue-based. The note with it: C57BL6, tested as the 18F-labelled form. An outline of the steps:
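The same Tg mouse sections used for autoradiography were stained with thioflavin S to locate plaques. Fluorescence was viewed by microscope: excitation 400–440 nm, dichroic 455 nm, long-pass 470 nm.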

The target of test [4] is Amyloid-beta precursor protein (Homo sapiens) (UniProt P05067). Nature of the test: Binding affinity to amyloid beta (1 to 42) aggregate in Alzheimer disease patient brain by immunohistochemical staining using amyloid beta antibody. The note with it: tested as the 18F-labelled form. An outline of the steps:
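Plaque presence and location in the AD patient temporal-lobe sections were confirmed by immunohistochemistry with monoclonal anti-Aβ1-42 antibody BC05.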

The source made the active and inactive calls. The calls are words filed in the database; no cut-off is given here.

Sequence of Amyloid-beta precursor protein (Homo sapiens) (P05067 whole entry): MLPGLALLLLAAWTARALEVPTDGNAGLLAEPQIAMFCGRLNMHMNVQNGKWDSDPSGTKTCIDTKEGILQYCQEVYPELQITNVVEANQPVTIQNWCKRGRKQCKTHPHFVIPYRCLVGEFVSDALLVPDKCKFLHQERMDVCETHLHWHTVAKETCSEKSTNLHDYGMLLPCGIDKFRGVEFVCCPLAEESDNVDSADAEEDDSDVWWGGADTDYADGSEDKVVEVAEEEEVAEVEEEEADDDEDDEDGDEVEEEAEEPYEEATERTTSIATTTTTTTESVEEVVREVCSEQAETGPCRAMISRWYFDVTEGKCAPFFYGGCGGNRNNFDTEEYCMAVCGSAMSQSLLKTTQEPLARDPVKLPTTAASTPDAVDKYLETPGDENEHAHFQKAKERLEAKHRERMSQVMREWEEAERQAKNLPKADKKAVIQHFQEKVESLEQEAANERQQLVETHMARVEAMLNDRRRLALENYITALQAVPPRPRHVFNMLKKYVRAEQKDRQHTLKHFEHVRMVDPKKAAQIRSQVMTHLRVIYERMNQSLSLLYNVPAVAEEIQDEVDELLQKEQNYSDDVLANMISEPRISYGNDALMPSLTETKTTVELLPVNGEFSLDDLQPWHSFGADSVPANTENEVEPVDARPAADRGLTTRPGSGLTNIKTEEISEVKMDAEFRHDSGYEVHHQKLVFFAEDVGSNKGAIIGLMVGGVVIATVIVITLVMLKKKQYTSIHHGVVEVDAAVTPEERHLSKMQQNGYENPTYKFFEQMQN

One may read the Ki as the equilibrium dissociation constant of an inhibitor or competing ligand from its target. Lower therefore signals tighter binding. For `CNc1ccc(/C=C/C(=O)/C=C/c2ccc(OCCOCCOCCF)cc2)cc1`, the affinity in test [1], expressed as Ki, was 8.6 nM. In addition, the outcome (in the test listed under Mus musculus [2]; in the test listed under Mus musculus [3]; in test [4]) was Active.

These data come from ChEMBL document CHEMBL1765020, “Synthesis and structure-affinity relationships of novel dibenzylideneacetone derivatives as probes for β-amyloid plaques” (J Med Chem, 2011).
